Reference: ChEMBL document CHEMBL1141802, “Sesquiterpenoid metabolites with antiplasmodial activity from a Caribbean gorgonian coral, Eunicea sp” (J Nat Prod, 2005)
≈ marks a conversion by molar mass, not a printed value. Calls of active or inactive are those of the source. The calls are words filed in the database; no cut-off is given here.

How the values were obtained:
Plasmodium falciparum = experiment: Antimalarial activity against chloroquine-resistant Plasmodium falciparum W2 by Picogreen dye fluorimetry; format: functional, organism-based
Summary of the method: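 Fluorometric growth-inhibition assay on chloroquine-resistant W2 strain, detecting parasite DNA by PicoGreen intercalation. Result expressed as IC50 in μg/mL.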

[1] = test system: Mycobacterium tuberculosis; experiment: Antimicrobial activity against Mycobacterium tuberculosis H37Rv at 6.25 ug/mL; format: functional, organism-based
[2] = molecular target: Cyclin-dependent kinase 1/cyclin B1 (Homo sapiens) (UniProt P06493+P14635); experiment: Inhibition of Cdc2/cyclin B
[3] = test system: M-phase inducer phosphatase (Cdc25); experiment: Inhibition of Cdc25
MOLT-4 = experiment: Cytotoxicity against human MOLT4 cells; format: functional, cell-based
MCF7 = experiment: Cytotoxicity against human MCF7 cells; format: functional, cell-based
[4] = Cytotoxicity against human […] cells; format: functional, cell-based
CCRF-CEM = experiment: Cytotoxicity against human CCRF-CEM cells; format: functional, cell-based
HL-60(TB) = experiment: Cytotoxicity against human HL-60(TB) cells; format: functional, cell-based

Cyclin-dependent kinase 1/cyclin B1 (Homo sapiens), sequence (P06493 whole entry, looked up): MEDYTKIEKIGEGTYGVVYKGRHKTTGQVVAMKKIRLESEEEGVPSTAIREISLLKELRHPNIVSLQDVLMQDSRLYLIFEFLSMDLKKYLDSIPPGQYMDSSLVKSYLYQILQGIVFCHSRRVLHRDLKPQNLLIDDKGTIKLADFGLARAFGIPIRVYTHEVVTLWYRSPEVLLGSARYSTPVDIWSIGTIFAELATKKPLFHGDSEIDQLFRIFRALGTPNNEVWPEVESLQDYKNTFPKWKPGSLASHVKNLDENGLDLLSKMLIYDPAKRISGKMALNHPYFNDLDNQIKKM
Cyclin-dependent kinase 1/cyclin B1 (Homo sapiens), sequence (P14635 whole entry, looked up): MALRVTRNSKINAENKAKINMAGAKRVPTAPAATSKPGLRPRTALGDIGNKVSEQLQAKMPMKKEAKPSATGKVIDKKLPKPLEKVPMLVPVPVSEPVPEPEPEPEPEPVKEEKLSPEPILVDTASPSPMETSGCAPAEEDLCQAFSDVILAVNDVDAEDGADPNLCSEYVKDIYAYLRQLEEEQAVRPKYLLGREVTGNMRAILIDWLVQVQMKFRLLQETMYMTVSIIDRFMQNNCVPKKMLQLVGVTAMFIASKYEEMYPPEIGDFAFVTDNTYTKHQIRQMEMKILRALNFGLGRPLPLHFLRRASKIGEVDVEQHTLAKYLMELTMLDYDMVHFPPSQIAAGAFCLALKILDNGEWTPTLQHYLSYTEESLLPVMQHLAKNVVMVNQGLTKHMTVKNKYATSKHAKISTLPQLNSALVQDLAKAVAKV

Which results are given for `C=C1CC[C@H](O)[C@@]2(C)CC[C@@H](C(C)=O)[C@@H](OC(=O)/C=C/C(C)(C)O)[C@H]12`?
IC50 (Plasmodium falciparum): 10 µg/mL (≈ 28.5 µM); Activity [1]: inactive

For `C=C1CC[C@@H](C(C)=O)[C@@H](OC(=O)/C=C/C(C)(C)O)/C=C(\C)CCC1=O`, which IC50 (Plasmodium falciparum) is on record?
The IC50 was 16 µg/mL (≈ 45.9 µM).

And the Activity [1]?
Its Activity is “inactive”.

And the Activity [2]?
Its Activity is “inactive”.

And the Activity [3]?
Its Activity is “inactive”.

What does the source list for `C=C1CC[C@@H](C(C)=O)[C@@H](OC(=O)/C=C/C(C)(C)O)/C=C(\C)CC[C@@H]1O`?
IC50 (Plasmodium falciparum): 14 µg/mL (≈ 39.9 µM); Activity [2]: inactive; Activity [3]: inactive

With `C=C[C@@]1(C)CCC2=C(C)C(=O)O[C@H]2[C@@H]1C(=C)C` as the compound, how does the IC50 (Plasmodium falciparum) read?
The IC50 was over 50 µg/mL.

What does the source list for `C=C1CC[C@@H]2[C@H](/C=C(\C)CC[C@@H]1O)OC(=O)[C@H]2C`?
IC50 (MOLT-4): 19.6 µg/mL (≈ 78.3 µM); IC50 (Plasmodium falciparum): 18 µg/mL (≈ 71.9 µM); IC50 (MCF7): 82.2 µg/mL (≈ 328 µM); IC50 [4]: 90.4 µg/mL (≈ 361 µM); IC50 (CCRF-CEM): 31.3 µg/mL (≈ 125 µM); IC50 (HL-60(TB)): 51.5 µg/mL (≈ 206 µM)

For `C=C[C@@]1(C)CC[C@@H](C(C)=O)[C@@H](OC(=O)/C=C/C(C)(C)O)[C@@H]1C(=C)C`, which Activity [1] is on record?
Its Activity is “inactive”.

With `C=C1CC[C@H](O)[C@@]2(C)CC[C@@H]3[C@@H](OC(=O)[C@H]3C)[C@H]12` as the compound, how does the IC50 (Plasmodium falciparum) read?
Its IC50 is 14 µg/mL (≈ 55.9 µM).

What about the Activity [1] of the same compound?
Its Activity is “inactive”.
